From ChEMBL document CHEMBL4052589, “Discovery of Imidazo[1,2-a]pyridine Ethers and Squaramides as Selective and Potent Inhibitors of Mycobacterial Adenosine Triphosphate (ATP) Synthesis” (J Med Chem, 2017)

Legend:
Format in all cases: functional
[1] = tested on: Mycobacterium tuberculosis; experiment: Antimycobacterial activity against Mycobacterium tuberculosis H37Rv harboring ATP synthase subunit-a K179N mutant supplemented with 4 fold MIC of 3-(4-Morpholinophenyl)-4-((pyridin-2-ylmethyl)amino)cyclobut-3-ene-1,2-dione
Procedure, shortened: (§1)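 Spontaneous resistant mutants were selected by plating M. tuberculosis on 7H10 agar containing the squaramide at 4- or 8-fold its MIC. MIC was then determined for the mutants, with MIC taken as the concentration giving 80% growth inhibition.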

[2] = tested on: Mycobacterium tuberculosis; experiment: Antimycobacterial activity against Mycobacterium tuberculosis H37Rv harboring ATP synthase subunit-c D28N mutant supplemented with 4 fold MIC of 3-(4-Morpholinophenyl)-4-((pyridin-2-ylmethyl)amino)cyclobut-3-ene-1,2-dione; procedure, shortened: as §1
[3] = tested on: Mycobacterium tuberculosis; experiment: Antimycobacterial activity against Mycobacterium tuberculosis H37Rv harboring ATP synthase subunit-c D28N mutant supplemented with 8 fold MIC of 3-(4-Morpholinophenyl)-4-((pyridin-2-ylmethyl)amino)cyclobut-3-ene-1,2-dione; procedure, shortened: as §1
[4] = tested on: Mycobacterium tuberculosis; experiment: Antimycobacterial activity against Mycobacterium tuberculosis H37Rv harboring ATP synthase subunit a K179N mutant supplemented with 8 fold MIC of 3-(4-Morpholinophenyl)-4-((pyridin-2-ylmethyl)amino)cyclobut-3-ene-1,2-dione; procedure, shortened: as §1
[5] = tested on: Mycobacterium tuberculosis; experiment: Selectivity ratio of MIC for Mycobacterium tuberculosis H37Rv harboring ATP synthase subunit-a K179N mutant supplemented with 4 fold MIC of 3-(4-Morpholinophenyl)-4-((pyridin-2-ylmethyl)amino)cyclobut-3-ene-1,2-dione to MIC for Mycobacterium tuberculosis H37Rv
[6] = tested on: Mycobacterium tuberculosis; experiment: Selectivity ratio of MIC for Mycobacterium tuberculosis H37Rv harboring ATP synthase subunit-c D28N mutant supplemented with 4 fold MIC of 3-(4-Morpholinophenyl)-4-((pyridin-2-ylmethyl)amino)cyclobut-3-ene-1,2-dione to MIC for Mycobacterium tuberculosis H37Rv
[7] = tested on: Mycobacterium tuberculosis; experiment: Selectivity ratio of MIC for Mycobacterium tuberculosis H37Rv harboring ATP synthase subunit-c D28N mutant supplemented with 8 fold MIC of 3-(4-Morpholinophenyl)-4-((pyridin-2-ylmethyl)amino)cyclobut-3-ene-1,2-dione to MIC for Mycobacterium tuberculosis H37Rv
[8] = tested on: Mycobacterium tuberculosis; experiment: Selectivity ratio of MIC for Mycobacterium tuberculosis H37Rv harboring ATP synthase subunit a K179N mutant supplemented with 8 fold MIC of 3-(4-Morpholinophenyl)-4-((pyridin-2-ylmethyl)amino)cyclobut-3-ene-1,2-dione to MIC for Mycobacterium tuberculosis H37Rv

Q: With `O=c1c(NCc2cnccn2)c(-c2ccc(N3CCOCC3)cc2)c1=O` as the molecule, how does the “MIC=>80” value [1] read?
A: >100 µM

Q: What about the “MIC=>80” value [2] of the same molecule?
A: >100 µM

Q: And the “MIC=>80” value [3]?
A: >100 µM

Q: And the “MIC=>80” value [4]?
A: >100 µM

Q: And the Selectivity ratio [5]?
A: >8

Q: What about the Selectivity ratio [6] of the same molecule?
A: >8

Q: What about the Selectivity ratio [7] of the same molecule?
A: >8

Q: And the Selectivity ratio [8]?
A: >8

Q: For `O=c1c(NCc2ccccn2)c(-c2ccc(C(F)(F)F)cc2)c1=O`, which “MIC=>80” value [1] is on record?
A: >100 µM

Q: What about the “MIC=>80” value [2] of the same molecule?
A: >100 µM

Q: And the “MIC=>80” value [3]?
A: 100 µM

Q: What about the “MIC=>80” value [4] of the same molecule?
A: >=100 uM

Q: And the Selectivity ratio [5]?
A: >8

Q: What about the Selectivity ratio [6] of the same molecule?
A: >8

Q: What about the Selectivity ratio [7] of the same molecule?
A: >8

Q: What about the Selectivity ratio [8] of the same molecule?
A: >8

Q: How did the “MIC=>80” value [1] turn out when `O=c1c(NCc2ccccn2)c(-c2ccc(N3CCOCC3)cc2)c1=O` was run?
A: >100 µM

Q: What about the “MIC=>80” value [2] of the same molecule?
A: >100 µM

Q: And the “MIC=>80” value [3]?
A: 100 µM

Q: And the “MIC=>80” value [4]?
A: >100 µM

Q: What about the Selectivity ratio [5] of the same molecule?
A: >8

Q: What about the Selectivity ratio [6] of the same molecule?
A: >8

Q: What about the Selectivity ratio [7] of the same molecule?
A: >8

Q: And the Selectivity ratio [8]?
A: >8

Q: With `NNC(=O)c1ccncc1` [ISONIAZID] as the molecule, how does the “MIC=>80” value [1] read?
A: 0.03 µM

Q: What about the “MIC=>80” value [2] of the same molecule?
A: 0.02 µM

Q: And the “MIC=>80” value [3]?
A: 0.03 µM

Q: What about the “MIC=>80” value [4] of the same molecule?
A: 0.02 to 0.03 µM

Q: And the Selectivity ratio [5]?
A: <=4

Q: And the Selectivity ratio [6]?
A: <=4

Q: What about the Selectivity ratio [7] of the same molecule?
A: <=4

Q: And the Selectivity ratio [8]?
A: <=4

Q: With `CO[C@H]1/C=C/O[C@@]2(C)Oc3c(C)c(O)c4c(O)c(c(/C=N/N5CCN(C)CC5)c(O)c4c3C2=O)NC(=O)/C(C)=C\C=C\[C@H](C)[C@H](O)[C@@H](C)[C@@H](O)[C@@H](C)[C@H](OC(C)=O)[C@@H]1C` [RIFAMPIN] as the molecule, how does the “MIC=>80” value [1] read?
A: 0.008 µM

Q: And the “MIC=>80” value [2]?
A: 0.008 µM

Q: And the “MIC=>80” value [3]?
A: 0.016 µM

Q: And the “MIC=>80” value [4]?
A: 0.004 to 0.008 µM

Q: What about the Selectivity ratio [5] of the same molecule?
A: <=4

Q: And the Selectivity ratio [6]?
A: <=4

Q: And the Selectivity ratio [7]?
A: <=4

Q: What about the Selectivity ratio [8] of the same molecule?
A: <=4
